What was measured:
[1] = molecular target: T1, Adenosine receptor A1 (Homo sapiens) (UniProt P30542); experiment: (§1) Agonist activity at adenosine A1 receptor assessed as inhibition of forskolin-stimulated [3H]cAMP accumulation in CHO cells; assay type: functional, cell-based; conditions: concentration not given here
T1 sequence (whole entry): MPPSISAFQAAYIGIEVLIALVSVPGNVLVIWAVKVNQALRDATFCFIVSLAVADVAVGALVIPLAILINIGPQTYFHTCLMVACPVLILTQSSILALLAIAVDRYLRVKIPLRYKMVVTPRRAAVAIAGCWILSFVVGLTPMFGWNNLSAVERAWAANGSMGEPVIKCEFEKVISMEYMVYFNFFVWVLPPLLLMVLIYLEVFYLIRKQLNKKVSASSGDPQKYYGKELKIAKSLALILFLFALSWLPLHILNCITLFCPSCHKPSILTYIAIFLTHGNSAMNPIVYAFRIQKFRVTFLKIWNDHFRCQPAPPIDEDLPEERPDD
Outline: (§2)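 Clonal CHO cells stably expressing human A1 (CHO-A1H) or human A3 (CHO-A3) grown to confluence in 24-well dishes. Labelled with [3H]adenine 2 h at 37 °C in HEPES-buffered Hank's, washed, rolipram 10 µM 15 min. Agonist 5 min, then forskolin 3 µM a further 10 min. Stopped with HCl; [3H]-cAMP isolated on alumina columns, scintillation counted. pEC50 from sigmoidal fits; triplicate determinations.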

[2] = molecular target: T2, Adenosine receptor A1 (Homo sapiens, UniProt P30542); experiment: as §1; assay type: functional, cell-based; outline: as §2
T2 sequence (P30542 whole entry): T1 sequence (whole entry)

[3] = molecular target: T1, Adenosine receptor A1 (Homo sapiens); experiment: (§3) Displacement of [3H]DPCPX from human adenosine A1 receptor in CHO cells; assay type: cell-based; conditions: concentration not given here
Outline: (§4)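 Whole confluent CHO-A1H cells in serum-free DMEM/F12 with competing ligand plus [3H]-DPCPX 1 nM final, 2 h at 37 °C in 5% CO2. Nonspecific binding with 10 µM XAC. Washed twice with cold PBS, scintillant added, counted.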

[4] = molecular target: T2, Adenosine receptor A1; experiment: as §3; assay type: cell-based; outline: as §4
[5] = molecular target: T1, Adenosine receptor A1 (Homo sapiens); experiment: Ratio of pEC50 to pKd at human adenosine A1 receptor in CHO cells; assay type: cell-based
Outline: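 Derived as the difference between -log EC50 from forskolin (3 µM)-stimulated [3H]-cAMP inhibition in CHO-A1H cells and -log KD from inhibition of 1 nM [3H]-DPCPX binding to intact CHO-A1H cells.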

[6] = molecular target: Adenosine receptor A2a (Homo sapiens, UniProt P29274); experiment: Activity at human adenosine A2A receptor assessed as stimulation of [3H]cAMP accumulation in CHO cells; assay type: functional, cell-based
Adenosine receptor A2a, sequence (P29274 whole entry): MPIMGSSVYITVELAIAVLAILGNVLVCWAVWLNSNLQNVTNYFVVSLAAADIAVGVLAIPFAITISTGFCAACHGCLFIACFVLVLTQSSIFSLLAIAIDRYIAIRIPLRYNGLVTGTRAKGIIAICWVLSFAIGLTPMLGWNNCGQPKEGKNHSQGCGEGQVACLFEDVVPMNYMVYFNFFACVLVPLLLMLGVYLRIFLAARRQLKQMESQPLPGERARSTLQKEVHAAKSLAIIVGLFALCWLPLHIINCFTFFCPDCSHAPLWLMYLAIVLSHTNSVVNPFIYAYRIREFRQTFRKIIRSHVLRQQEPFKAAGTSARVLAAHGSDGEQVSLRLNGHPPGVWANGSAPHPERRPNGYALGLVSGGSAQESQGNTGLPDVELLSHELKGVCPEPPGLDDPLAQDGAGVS

[7] = molecular target: T3, Adenosine receptor A2b (Homo sapiens, UniProt P29275); experiment: Activity at human adenosine A2B receptor assessed as stimulation of [3H]cAMP accumulation in CHO cells; assay type: functional, cell-based
T3 sequence (P29275 whole entry): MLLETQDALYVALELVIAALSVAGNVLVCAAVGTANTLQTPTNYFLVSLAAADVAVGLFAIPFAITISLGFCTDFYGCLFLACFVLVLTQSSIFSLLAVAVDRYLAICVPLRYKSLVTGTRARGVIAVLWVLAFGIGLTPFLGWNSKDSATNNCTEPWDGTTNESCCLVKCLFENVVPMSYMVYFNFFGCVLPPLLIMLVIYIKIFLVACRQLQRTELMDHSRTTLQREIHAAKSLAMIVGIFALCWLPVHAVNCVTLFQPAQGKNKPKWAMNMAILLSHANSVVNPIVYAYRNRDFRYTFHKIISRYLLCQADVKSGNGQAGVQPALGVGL
Outline: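 CHO cells expressing human A2B receptor, confluent in 24-well dishes, [3H]adenine-labelled 2 h at 37 °C in HEPES-buffered Hank's, then rolipram 10 µM 15 min. Agonist added 10 min without forskolin. HCl termination, alumina-column isolation of [3H]-cAMP, scintillation counting. pEC50 by sigmoidal curve fitting; each experiment in triplicate.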

[8] = molecular target: T2, Adenosine receptor A1; experiment: Activity at human adenosine A1 receptor assessed as inhibition of forskolin-stimulated cAMP accumulation in CHO cells; assay type: functional, cell-based; outline: as §2
[9] = molecular target: T4, Adenosine receptor A3 (Homo sapiens, UniProt P0DMS8); experiment: Activity at human adenosine A3 receptor assessed as inhibition of forskolin-stimulated cAMP accumulation in CHO cells; assay type: functional, cell-based; outline: as §2
T4 sequence (P0DMS8 whole entry): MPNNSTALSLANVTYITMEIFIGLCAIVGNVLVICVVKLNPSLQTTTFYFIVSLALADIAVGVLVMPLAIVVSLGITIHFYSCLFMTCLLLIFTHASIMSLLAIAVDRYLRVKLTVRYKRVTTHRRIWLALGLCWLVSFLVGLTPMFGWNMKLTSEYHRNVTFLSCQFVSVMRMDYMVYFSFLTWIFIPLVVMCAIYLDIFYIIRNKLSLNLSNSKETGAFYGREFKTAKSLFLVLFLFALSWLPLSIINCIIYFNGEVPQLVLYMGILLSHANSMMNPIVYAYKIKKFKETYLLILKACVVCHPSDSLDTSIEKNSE

Row | SMILES | inhibition [1] [%] | EC50 [2] [nM] | inhibition [3] [%] | Kd [4] [nM] | Ratio [5] | EC50 [6] [nM] | EC50 [7] [nM] | EC50 [8] [nM] | EC50 [9] [nM]
1 | CCNC(=O)[C@H]1O[C@@H](n2cnc3c(NCCCCCCCCNC(=O)CCCCCNC(=O)COc4ccc(/C=C/C5=[N+]6C(=Cc7ccc(-c8cccs8)n7[B-]6(F)F)C=C5)cc4)ncnc32)[C@H](O)[C@@H]1O | 77 | 12 | – | – | – | – | – | – | –
2 | CCNC(=O)[C@H]1O[C@@H](n2cnc3c(NCCCCNC(=O)CCCCCNC(=O)COc4ccc(/C=C/C5=[N+]6C(=Cc7ccc(-c8cccs8)n7[B-]6(F)F)C=C5)cc4)ncnc32)[C@H](O)[C@@H]1O | 99 | 3.39 | 49.3 | 158 | 1.67 | 174 | 2040 | 3.39 | 2.69
3 | CCNC(=O)[C@H]1O[C@@H](n2cnc3c(NCCCNC(=O)CCCCCNC(=O)COc4ccc(/C=C/C5=[N+]6C(=Cc7ccc(-c8cccs8)n7[B-]6(F)F)C=C5)cc4)ncnc32)[C@H](O)[C@@H]1O | 92 | 0.692 | 50.9 | 245 | 2.55 | – | – | – | –
4 | CCNC(=O)[C@H]1O[C@@H](n2cnc3c(N)ncnc32)[C@H](O)[C@@H]1O | 98 | – | 83.3 | – | – | – | – | – | –
5 | O=C(CCCCCNC(=O)COc1ccc(/C=C/C2=[N+]3C(=Cc4ccc(-c5cccs5)n4[B-]3(F)F)C=C2)cc1)NCCCCNc1ncnc2c1ncn2[C@@H]1O[C@H](CO)[C@@H](O)[C@H]1O | 96 | 5.13 | 48.1 | 224 | 1.64 | – | – | – | –
6 | CCNC(=O)[C@H]1O[C@@H](n2cnc3c(NCCCCCNC(=O)CCCCCNC(=O)COc4ccc(/C=C/C5=[N+]6C(=Cc7ccc(-c8cccs8)n7[B-]6(F)F)C=C5)cc4)ncnc32)[C@H](O)[C@@H]1O | 96 | 0.708 | – | – | – | – | – | – | –

Reference: ChEMBL document CHEMBL1141376, “New fluorescent adenosine A1-receptor agonists that allow quantification of ligand-receptor interactions in microdomains of single living cells” (J Med Chem, 2007)
